The target in data set [1] is T1, Leucine-rich repeat serine/threonine-protein kinase 2 (Homo sapiens, UniProt Q5S007, G2019S). The data set is described as follows: Inhibition of LRRK2 G2019S mutant (unknown origin) transfected in HEK293 cells assessed decrease in S935 autophosphorylation. The data set is classed as cell-based. Summed up:
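HEK293 cells stably transfected with LRRK2 G2019S; kinase inhibition read as decrease in LRRK2 S935 phosphorylation.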

The species named for data set [2] is Homo sapiens. In words: Selectivity ratio of IC50 for wild type LRRK2 (unknown origin) to IC50 for LRRK2 G2019S mutant (unknown origin). Summed up:
(§1)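 HTRF assay with GST-LRRK2 (G2019S or wild type) measuring inhibition of LRRKtide phosphorylation. Biotinylated LRRKtide substrate; detection with Eu(K)-labelled anti-phospho-Moesin antibody plus streptavidin-XL665, read at 620 and 665 nm. Ratio taken as wild-type IC50 over G2019S IC50.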

Data set [3] concerns the target Leucine-rich repeat serine/threonine-protein kinase 2 (Homo sapiens, UniProt Q5S007). The data set is described as follows: Inhibition of wild type LRRK2 (unknown origin) by TR-FRET assay. Summed up: as §1
The target in data set [4] is T1, Leucine-rich repeat serine/threonine-protein kinase 2. The data set is described as follows: Inhibition of LRRK2 G2019S mutant (unknown origin) by TR-FRET assay. Summed up: as §1
A general note: TR-FRET usually uses a lanthanide donor and a delayed reading to cut background.

Data set [5] is described as follows: Permeability of the compound. It counts as ADME. Particulars: not told; read-out: permeability.
In data set [6] the test system is P-gp. In words: Efflux ratio in P-gp (unknown origin) mediated drug transport. The data set is classed as ADME. Particulars: human, not told.
A short description of data set [7]: Kinetic solubility of the compound in isotonic buffer at pH 7.4. It counts as physicochemical. The note with it: read-out: Kinetic_solubility.
For data set [8], the target named is Dual specificity protein kinase TTK (Homo sapiens) (UniProt P33981). In words: Inhibition of Ttk (unknown origin) at 1 uM. In outline:
(§2)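 Single-point panel run by an outside contract lab: inhibition of each of 40 selected kinases measured at 1 µM test compound; percent inhibition reported.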

The target of data set [9] is Proto-oncogene tyrosine-protein kinase receptor Ret (Homo sapiens) (UniProt P07949). The data set is described as follows: Inhibition of Ret (unknown origin) at 1 uM. In outline:
as §2

The target of data set [10] is Tyrosine-protein kinase SYK (Homo sapiens) (UniProt P43405). In words: Inhibition of Syk (unknown origin) at 1 uM. In outline: as §2
Data set [11] addresses Serine/threonine-protein kinase PLK1 (Homo sapiens) (UniProt P53350). In words: Inhibition of PLK1 (unknown origin) at 1 uM. In outline: as §2
Data set [12] deals with RAF proto-oncogene serine/threonine-protein kinase (Homo sapiens) (UniProt P04049). In words: Inhibition of Raf1 (unknown origin) at 1 uM. In outline: as §2
The target of data set [13] is Phosphatidylinositol 4,5-bisphosphate 3-kinase catalytic subunit alpha isoform (Homo sapiens) (UniProt P42336). The data set is described as follows: Inhibition of PIK3CA (unknown origin) at 1 uM. Summed up:
as §2

The species named for data set [14] is Homo sapiens. In words: Inhibition of MAPK (unknown origin) at 1 uM. In outline:
as §2

The target in data set [15] is Platelet-derived growth factor receptor alpha (Homo sapiens) (UniProt P16234). In words: Inhibition of PDGFRalpha (unknown origin) at 1 uM. Summed up: as §2
Data set [16] deals with Tyrosine-protein kinase JAK1 (Homo sapiens) (UniProt P23458). The data set is described as follows: Inhibition of Jak1 (unknown origin) at 1 uM. In outline:
as §2

Data set [17] has as its target Receptor-type tyrosine-protein kinase FLT3 (Homo sapiens) (UniProt P36888). In words: Inhibition of Flt3 (unknown origin) at 1 uM. In outline: as §2
Data set [18] addresses Glycogen synthase kinase-3 beta (Homo sapiens) (UniProt P49841). In words: Inhibition of GSK3beta (unknown origin) at 1 uM. Summed up:
as §2

The target of data set [19] is Receptor tyrosine-protein kinase erbB-4 (Homo sapiens) (UniProt Q15303). In words: Inhibition of ErbB4 (unknown origin) at 1 uM. Summed up:
as §2

For data set [20], the target named is Serine/threonine-protein kinase Chk1 (Homo sapiens) (UniProt O14757). The data set is described as follows: Inhibition of Chek1 (unknown origin) at 1 uM. Summed up: as §2
For data set [21], the target named is Macrophage colony-stimulating factor 1 receptor (Homo sapiens) (UniProt P07333). In words: Inhibition of CSF1R (unknown origin) at 1 uM. Summed up:
as §2

The target of data set [22] is Cyclin-dependent kinase 5/CDK5 activator 1 (Homo sapiens) (UniProt Q00535+Q15078). In words: Inhibition of CDK5/p25 (unknown origin) at 1 uM. The data set is classed as protein-complex assay. In outline: as §2
For data set [23], the target named is Cyclin-dependent kinase 1/cyclin B1 (Homo sapiens) (UniProt P06493+P14635). The data set is described as follows: Inhibition of CDK1/Cyclin B (unknown origin) at 1 uM. The data set is classed as protein-complex assay. Summed up:
as §2

In data set [24] the target is RAC-alpha serine/threonine-protein kinase (Homo sapiens) (UniProt P31749). In words: Inhibition of Akt1 (unknown origin) at 1 uM. In outline:
as §2

Data set [25] has as its target Aurora kinase A (Homo sapiens) (UniProt O14965). The data set is described as follows: Inhibition of Aurora A (unknown origin) at 1 uM. Summed up:
as §2

Data set [26] has as its target Tyrosine-protein kinase ABL1 (Homo sapiens) (UniProt P00519). In words: Inhibition of Abl1 (unknown origin) at 1 uM. In outline: as §2
For data set [27], the system named is Liver microsomes. The data set is described as follows: Metabolic stability in human liver microsomes. It counts as ADME, Microsome.
In data set [28] the test system is Liver microsomes. The data set is described as follows: Metabolic stability in rat liver microsomes after 30 mins. It counts as ADME, Microsome. Particulars: 0.5 h. In outline:
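Compound incubated with NADPH-supplemented rat liver microsomes at 37 °C for 30 min; parent consumption and sulfoxide/sulfone metabolite formation monitored.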

≈ marks a conversion by molar mass, not a printed value. Bounds are passed on as bounds.

T1 sequence (Q5S007 whole entry G2019S): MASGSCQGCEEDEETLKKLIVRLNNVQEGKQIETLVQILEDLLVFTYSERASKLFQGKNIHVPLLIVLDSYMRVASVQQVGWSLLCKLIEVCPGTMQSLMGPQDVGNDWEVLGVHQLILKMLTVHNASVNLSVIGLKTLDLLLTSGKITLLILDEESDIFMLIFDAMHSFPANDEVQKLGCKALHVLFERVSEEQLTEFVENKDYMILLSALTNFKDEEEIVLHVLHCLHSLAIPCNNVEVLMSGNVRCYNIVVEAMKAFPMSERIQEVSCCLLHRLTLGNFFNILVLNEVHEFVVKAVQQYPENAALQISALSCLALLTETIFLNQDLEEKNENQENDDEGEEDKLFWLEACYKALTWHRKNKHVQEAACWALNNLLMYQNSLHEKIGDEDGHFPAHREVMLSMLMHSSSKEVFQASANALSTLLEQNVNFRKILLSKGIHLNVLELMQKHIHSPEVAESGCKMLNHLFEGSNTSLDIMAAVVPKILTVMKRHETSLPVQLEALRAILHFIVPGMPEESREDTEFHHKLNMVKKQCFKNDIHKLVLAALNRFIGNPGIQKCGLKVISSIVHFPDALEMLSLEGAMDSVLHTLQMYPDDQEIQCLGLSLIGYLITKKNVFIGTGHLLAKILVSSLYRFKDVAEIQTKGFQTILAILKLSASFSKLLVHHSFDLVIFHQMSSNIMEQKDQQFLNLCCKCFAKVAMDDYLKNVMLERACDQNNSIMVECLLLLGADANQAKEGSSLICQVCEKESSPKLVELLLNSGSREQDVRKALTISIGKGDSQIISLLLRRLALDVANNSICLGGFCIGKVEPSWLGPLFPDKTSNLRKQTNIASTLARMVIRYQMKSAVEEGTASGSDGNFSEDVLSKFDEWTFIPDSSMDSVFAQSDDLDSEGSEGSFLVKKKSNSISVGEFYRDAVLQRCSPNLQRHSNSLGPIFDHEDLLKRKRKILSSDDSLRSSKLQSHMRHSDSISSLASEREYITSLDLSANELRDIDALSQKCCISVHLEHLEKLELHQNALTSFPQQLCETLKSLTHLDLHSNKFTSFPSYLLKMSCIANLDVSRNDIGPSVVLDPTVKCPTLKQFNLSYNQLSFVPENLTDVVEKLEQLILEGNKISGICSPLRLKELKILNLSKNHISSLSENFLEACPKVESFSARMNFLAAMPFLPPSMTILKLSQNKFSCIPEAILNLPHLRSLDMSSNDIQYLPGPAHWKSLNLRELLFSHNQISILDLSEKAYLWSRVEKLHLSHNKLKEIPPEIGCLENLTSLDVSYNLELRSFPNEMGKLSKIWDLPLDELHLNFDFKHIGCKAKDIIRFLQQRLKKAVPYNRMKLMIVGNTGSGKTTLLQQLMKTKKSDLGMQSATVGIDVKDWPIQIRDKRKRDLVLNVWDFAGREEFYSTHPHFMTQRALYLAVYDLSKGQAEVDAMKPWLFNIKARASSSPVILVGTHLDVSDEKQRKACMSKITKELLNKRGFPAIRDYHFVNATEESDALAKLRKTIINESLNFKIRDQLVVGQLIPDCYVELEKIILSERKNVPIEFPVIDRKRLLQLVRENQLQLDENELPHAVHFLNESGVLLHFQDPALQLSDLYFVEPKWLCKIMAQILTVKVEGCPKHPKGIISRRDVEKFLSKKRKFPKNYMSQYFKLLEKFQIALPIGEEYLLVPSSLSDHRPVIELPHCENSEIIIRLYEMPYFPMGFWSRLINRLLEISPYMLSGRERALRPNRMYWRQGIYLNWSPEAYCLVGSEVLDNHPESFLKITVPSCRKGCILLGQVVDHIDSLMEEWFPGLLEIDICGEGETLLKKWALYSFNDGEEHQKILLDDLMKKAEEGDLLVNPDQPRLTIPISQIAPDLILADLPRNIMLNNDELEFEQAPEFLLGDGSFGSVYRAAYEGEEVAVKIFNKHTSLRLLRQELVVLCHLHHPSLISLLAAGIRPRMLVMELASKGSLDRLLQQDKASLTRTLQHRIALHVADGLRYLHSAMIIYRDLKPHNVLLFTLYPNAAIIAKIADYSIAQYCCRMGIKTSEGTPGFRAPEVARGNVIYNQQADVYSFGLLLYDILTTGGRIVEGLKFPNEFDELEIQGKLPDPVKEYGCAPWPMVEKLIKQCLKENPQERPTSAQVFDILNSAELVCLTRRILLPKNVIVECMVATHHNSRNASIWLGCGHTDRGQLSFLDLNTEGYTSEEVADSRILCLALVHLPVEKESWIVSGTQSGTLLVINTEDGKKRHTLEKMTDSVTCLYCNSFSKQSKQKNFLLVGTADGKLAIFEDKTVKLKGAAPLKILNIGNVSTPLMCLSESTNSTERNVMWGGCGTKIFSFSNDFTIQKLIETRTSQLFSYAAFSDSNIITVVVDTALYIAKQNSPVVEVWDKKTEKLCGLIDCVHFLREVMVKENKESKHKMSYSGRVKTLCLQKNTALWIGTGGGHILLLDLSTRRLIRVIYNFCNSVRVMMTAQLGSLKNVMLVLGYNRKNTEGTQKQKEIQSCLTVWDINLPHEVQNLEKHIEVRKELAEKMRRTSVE
Leucine-rich repeat serine/threonine-protein kinase 2 (Homo sapiens, UniProt Q5S007), sequence (Q5S007 whole entry): as the sequence (Q5S007 whole entry G2019S) above, with S2019G counted along it
Tyrosine-protein kinase ABL1 (Homo sapiens), sequence (P00519 whole entry): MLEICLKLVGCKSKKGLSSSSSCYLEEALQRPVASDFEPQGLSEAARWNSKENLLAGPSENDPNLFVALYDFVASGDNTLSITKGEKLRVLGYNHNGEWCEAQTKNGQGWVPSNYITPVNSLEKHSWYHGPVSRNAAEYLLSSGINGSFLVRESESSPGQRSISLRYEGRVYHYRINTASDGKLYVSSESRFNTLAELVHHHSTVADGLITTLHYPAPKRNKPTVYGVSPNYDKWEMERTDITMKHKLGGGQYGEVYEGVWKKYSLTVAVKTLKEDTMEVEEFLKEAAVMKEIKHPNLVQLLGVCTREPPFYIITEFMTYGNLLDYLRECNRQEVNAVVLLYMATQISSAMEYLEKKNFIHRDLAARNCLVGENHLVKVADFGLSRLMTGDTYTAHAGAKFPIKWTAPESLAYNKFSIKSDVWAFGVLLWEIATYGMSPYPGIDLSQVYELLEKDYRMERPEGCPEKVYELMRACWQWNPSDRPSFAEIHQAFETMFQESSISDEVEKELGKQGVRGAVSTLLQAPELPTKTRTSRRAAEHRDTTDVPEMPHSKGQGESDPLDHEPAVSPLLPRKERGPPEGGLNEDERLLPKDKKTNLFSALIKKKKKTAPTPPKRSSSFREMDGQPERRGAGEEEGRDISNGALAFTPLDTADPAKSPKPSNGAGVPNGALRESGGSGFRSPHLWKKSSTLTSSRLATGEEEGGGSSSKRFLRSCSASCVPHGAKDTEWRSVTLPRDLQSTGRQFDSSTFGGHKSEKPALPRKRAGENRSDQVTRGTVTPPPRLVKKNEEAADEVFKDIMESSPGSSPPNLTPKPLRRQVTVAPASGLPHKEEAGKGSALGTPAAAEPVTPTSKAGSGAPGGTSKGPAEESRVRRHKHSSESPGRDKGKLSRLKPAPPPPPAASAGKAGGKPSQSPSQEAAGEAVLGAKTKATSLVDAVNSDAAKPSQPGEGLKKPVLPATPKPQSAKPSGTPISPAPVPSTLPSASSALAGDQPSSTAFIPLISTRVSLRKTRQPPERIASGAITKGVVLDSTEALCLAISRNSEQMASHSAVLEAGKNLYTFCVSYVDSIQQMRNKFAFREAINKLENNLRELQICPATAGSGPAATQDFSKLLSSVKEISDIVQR
Receptor-type tyrosine-protein kinase FLT3 (Homo sapiens), sequence (P36888 whole entry): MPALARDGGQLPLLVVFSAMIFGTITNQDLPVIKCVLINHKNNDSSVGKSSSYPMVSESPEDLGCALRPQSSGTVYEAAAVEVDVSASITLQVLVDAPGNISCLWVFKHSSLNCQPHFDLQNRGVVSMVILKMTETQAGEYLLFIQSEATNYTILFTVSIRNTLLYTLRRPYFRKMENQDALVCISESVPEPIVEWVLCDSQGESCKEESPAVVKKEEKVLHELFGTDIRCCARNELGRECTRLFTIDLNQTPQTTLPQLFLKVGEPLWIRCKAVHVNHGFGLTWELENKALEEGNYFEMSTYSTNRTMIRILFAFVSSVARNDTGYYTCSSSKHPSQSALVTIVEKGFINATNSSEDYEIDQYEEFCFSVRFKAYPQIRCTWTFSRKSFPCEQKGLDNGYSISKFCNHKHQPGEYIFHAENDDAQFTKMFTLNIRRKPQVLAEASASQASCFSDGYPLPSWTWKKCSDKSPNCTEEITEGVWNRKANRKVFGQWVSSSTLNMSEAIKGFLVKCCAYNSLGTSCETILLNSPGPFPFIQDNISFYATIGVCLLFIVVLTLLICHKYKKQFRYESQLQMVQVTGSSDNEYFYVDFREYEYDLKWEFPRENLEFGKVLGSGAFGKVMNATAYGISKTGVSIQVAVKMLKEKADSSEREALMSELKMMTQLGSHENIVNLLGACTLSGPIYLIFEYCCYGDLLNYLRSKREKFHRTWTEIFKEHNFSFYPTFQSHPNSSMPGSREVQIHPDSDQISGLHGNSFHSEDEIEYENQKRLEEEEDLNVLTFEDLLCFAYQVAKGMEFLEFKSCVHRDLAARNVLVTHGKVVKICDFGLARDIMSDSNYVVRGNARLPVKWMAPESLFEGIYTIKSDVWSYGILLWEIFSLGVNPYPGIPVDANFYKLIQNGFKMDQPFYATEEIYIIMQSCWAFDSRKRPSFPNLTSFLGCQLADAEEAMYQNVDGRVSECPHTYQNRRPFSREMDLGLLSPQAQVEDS
Aurora kinase A (Homo sapiens), sequence (O14965 whole entry): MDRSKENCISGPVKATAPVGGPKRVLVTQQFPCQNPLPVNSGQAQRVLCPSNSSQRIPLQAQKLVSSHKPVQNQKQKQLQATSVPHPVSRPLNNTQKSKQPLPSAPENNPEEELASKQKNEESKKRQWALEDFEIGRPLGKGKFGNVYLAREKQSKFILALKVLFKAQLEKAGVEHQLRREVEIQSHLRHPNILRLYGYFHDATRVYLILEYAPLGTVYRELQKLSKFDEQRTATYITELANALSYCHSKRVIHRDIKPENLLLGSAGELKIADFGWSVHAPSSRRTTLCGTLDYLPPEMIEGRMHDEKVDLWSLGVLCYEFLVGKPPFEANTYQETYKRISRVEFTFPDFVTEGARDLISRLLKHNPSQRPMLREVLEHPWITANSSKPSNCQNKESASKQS

What is called IC50 is the concentration at which inhibition is half-maximal. Lower therefore signals greater potency. For the compound `CC(C)(C)c1cccc(Sc2ccc3nnc(-c4cncs4)n3n2)c1`, the 50% inhibitory concentration (IC50) was determined as 1.39 µM in [1], 0.075 µM in data set [3] and 0.03 µM in data set [4]. For the same compound, the Ratio IC50 in [2] came out at 2.5.

As for `FC(F)(F)c1cccc(Sc2ccc3nnc(-c4cncs4)n3n2)c1`, the concentration for half-maximal inhibition (IC50) was found to be 0.78 µM in data set [1], 0.074 µM in data set [3] and 0.018 µM in [4]. The Ratio IC50 in data set [2] came out at 4.1.

Usually efflux ratio stands for a quotient of directional permeabilities that is used to spot active efflux. `COC(=O)C(C)Sc1ccc2nnc(-c3cccs3)n2n1` (stereo not drawn): in [5], the Papp was 280 nm/s. The efflux ratio in [6] amounted to 0.8. In addition, in [7], the solubility kinetic amounted to 72 µM (≈ 23.1 µg/mL). Moreover, the Ratio IC50 in [2] came out at 2.7. Besides, the half-maximal inhibitory concentration (IC50) in data set [3] came to 0.535 µM; in data set [4], 0.2 µM.

`FC(F)(F)c1cccc(Sc2ccc3nnc(-c4nccs4)n3n2)c1`: the half-inhibitory concentration (IC50) was determined as 1.73 µM in data set [1], 0.088 µM in data set [3] and 0.025 µM in data set [4]. Besides, the Ratio IC50 in [2] stood at 3.5.

With `Brc1cccc(Sc2ccc3nnc(-c4cncs4)n3n2)c1`, the concentration for half-maximal inhibition (IC50) is 0.683 µM in [1], 0.032 µM in data set [3] and 0.006 µM in data set [4]. Further, the Ratio IC50 in data set [2] was 5.3.

In the case of `FC(F)(F)c1cccc(Sc2ccc3nnc(-c4cscn4)n3n2)c1`, the results for the IC50 in data set [1], in data set [3] and in [4] were 2.11 µM, 0.14 µM and 0.035 µM, respectively. Moreover, the Ratio IC50 in data set [2] came out at 4.

As for `CC(Sc1ccc2nnc(-c3cccs3)n2n1)C(N)=O` (stereo not drawn), the IC50 in [1] was 3.03 µM; in data set [3] it was 0.098 µM; in data set [4], 0.048 µM. Further, in [7], the solubility kinetic was determined as 12 µM (≈ 3.66 µg/mL). For the same compound, in data set [2], the Ratio IC50 was 2.

As for `FC(F)(F)c1cccc(Sc2ccc3nnc(-c4ccn[nH]4)n3n2)c1`, the figures for the half-inhibitory concentration (IC50) in data set [1], in data set [3] and in [4] were 1.02 µM, 0.053 µM and 0.013 µM, respectively. In addition, in data set [2], the Ratio IC50 was 4.1.

The inhibition is the share of the control response that was lost under treatment. For `FC(F)(F)c1cccc(Sc2ccc3nnc(-c4ccccc4)n3n2)c1`, the inhibition in data set [8], in data set [9], in data set [10], in data set [11], in data set [12] and in [13] was below 18% throughout. For the same compound, the inhibition in data set [14], in data set [15], in data set [16], in [17], in data set [18] and in [19] was below 18% throughout. Besides, the inhibition in [20], in data set [21], in data set [22], in data set [23], in data set [24] and in data set [25] was below 18% in each case. The same compound came in with an inhibition in data set [26] below 18%. Also, the Stability entry is listed as “Stable” in data set [27] and “Unstable” in data set [28]. For the same compound, the Papp in [5] was determined as 21 nm/s. The solubility kinetic in data set [7] came to 9 µM (≈ 3.35 µg/mL). Also, the Ratio IC50 in [2] is 4.8. The concentration for half-maximal inhibition (IC50) was found to be 0.242 µM in data set [3] and 0.05 µM in data set [4].

`FC(F)(F)c1cccc(Sc2ccc3nnc(-c4cccs4)n3n2)c1`: the IC50 in data set [1] is 1.66 µM; in [3] it was 0.075 µM; in data set [4], 0.023 µM. Further, the solubility kinetic in [7] was 8 µM (≈ 3.03 µg/mL). Besides, in [2], the Ratio IC50 amounted to 3.3.

For the compound `Clc1cccc(Sc2ccc3nnc(-c4cncs4)n3n2)c1`, the half-maximal inhibitory concentration (IC50) came to 1.4 µM in data set [1], 0.031 µM in data set [3] and 0.008 µM in [4]. Also, the Ratio IC50 in data set [2] was found to be 3.9.

In the case of `COC(=O)[C@H](C)Sc1ccc2nnc(-c3cccs3)n2n1`, in data set [7], the solubility kinetic came to 99 µM (≈ 31.7 µg/mL). Besides, the Ratio IC50 in [2] was 2.1. Also, the IC50 in data set [3] was determined as 0.458 µM; in data set [4], 0.215 µM.

Regarding `FC(F)(F)c1cccc(Sc2cn3c(-c4cccs4)cnc3cn2)c1`, the solubility kinetic in data set [7] was 18 µM (≈ 6.79 µg/mL). Further, in [2], the Ratio IC50 was found to be 1.6. The values for the concentration for half-maximal inhibition (IC50) in data set [3] and in [4] were 3.4 µM and 2.17 µM, respectively.

The values are drawn from ChEMBL document CHEMBL2346543, “Triazolopyridazine LRRK2 kinase inhibitors” (Bioorg Med Chem Lett, 2013).
